What was measured:
Format in all cases: functional
[1] = system: HOP-92; experiment: Growth inhibition of human HOP92 cells incubated for 48 hrs by sulforhodamine B assay; conditions: HOP-92, 48 h; for CC50: read-out: LC50 (the source's name)
In short: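 NCI-60 five-dose screen at 0.01, 0.1, 1, 10 and 100 µM, 48 h incubation, sulforhodamine B end point. GI50 (50% decrease in net growth), TGI (total growth inhibition) and LC50 (net 50% loss of initial cells) taken from log concentration versus % growth inhibition curves.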

[2] = system: UACC-62; experiment: Growth inhibition of human UACC62 cells incubated for 48 hrs by sulforhodamine B assay; conditions: UACC-62, 48 h; for CC50: read-out: LC50 (the source's name)
In short: (§1)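 NCI 60 human tumour cell line panel, five-dose study at 0.01, 0.1, 1, 10 and 100 µM, 48 h incubation. Sulforhodamine B protein-binding dye end point. GI50 (50% decrease in net cell growth), TGI (total growth inhibition) and LC50 (net 50% loss of initial cells) read from log concentration versus % growth inhibition curves.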

[3] = system: UO-31; experiment: Growth inhibition of human UO31 cells incubated for 48 hrs by sulforhodamine B assay; conditions: UO-31, 48 h; in short: as §1
[4] = system: K562; experiment: Anticancer activity against human K562 cells assessed as cell growth at 10 uM after 48 hrs by sulforhodamine B assay relative to control; conditions: K562, 48 h, read-out: Activity
In short: (§2)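 Single-dose NCI-60 panel screen: compound added at 10 µM and the culture incubated 48 h. The end point was read by protein staining with sulforhodamine B. The value is percent growth of treated cells relative to untreated control cells, reported as a mean graph across the panel.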

[5] = system: MOLT-4; experiment: Anticancer activity against human MOLT4 cells assessed as cell growth at 10 uM after 48 hrs by sulforhodamine B assay relative to control; conditions: MOLT-4, 48 h, read-out: Activity; in short: as §2
[6] = system: SR; experiment: Anticancer activity against human SR cells assessed as cell growth at 10 uM after 48 hrs by sulforhodamine B assay relative to control; conditions: read-out: Activity
In short: (§3)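 NCI-60 single-dose screen: compound added at 10 µM, cultures incubated 48 h. End point by sulforhodamine B protein-binding dye. Value reported as percent growth of treated cells relative to untreated control cells.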

[7] = system: EKVX; experiment: Anticancer activity against human EKVX cells assessed as cell growth at 10 uM after 48 hrs by sulforhodamine B assay relative to control; conditions: read-out: Activity; in short: as §2
[8] = system: HOP-62; experiment: Anticancer activity against human HOP62 cells assessed as cell growth at 10 uM after 48 hrs by sulforhodamine B assay relative to control; conditions: HOP-62, 48 h, read-out: Activity; in short: as §2
[9] = system: NCI-H226; experiment: Anticancer activity against human NCI-H226 cells assessed as cell growth at 10 uM after 48 hrs by sulforhodamine B assay relative to control; conditions: NCI-H226, 48 h, read-out: Activity; in short: as §2
[10] = system: COLO 205; experiment: Anticancer activity against human COLO205 cells assessed as cell growth at 10 uM after 48 hrs by sulforhodamine B assay relative to control; conditions: COLO 205, 48 h, read-out: Activity; in short: as §2
[11] = system: HCC 2998; experiment: Anticancer activity against human HCC2998 cells assessed as cell growth at 10 uM after 48 hrs by sulforhodamine B assay relative to control; conditions: HCC 2998, 48 h, read-out: Activity; in short: as §2
[12] = system: HCT-116; experiment: Anticancer activity against human HCT116 cells assessed as cell growth at 10 uM after 48 hrs by sulforhodamine B assay relative to control; conditions: HCT-116, 48 h, read-out: Activity; in short: as §2
[13] = system: HCT-15; experiment: Anticancer activity against human HCT15 cells assessed as cell growth at 10 uM after 48 hrs by sulforhodamine B assay relative to control; conditions: HCT-15, 48 h, read-out: Activity; in short: as §2
[14] = system: KM12; experiment: Anticancer activity against human KM12 cells assessed as cell growth at 10 uM after 48 hrs by sulforhodamine B assay relative to control; conditions: KM12, 48 h, read-out: Activity; in short: as §2
[15] = system: SNB-75; experiment: Anticancer activity against human SNB75 cells assessed as cell growth at 10 uM after 48 hrs by sulforhodamine B assay relative to control; conditions: SNB-75, 48 h, read-out: Activity; in short: as §3
[16] = system: U-251; experiment: Anticancer activity against human U251 cells assessed as cell growth at 10 uM after 48 hrs by sulforhodamine B assay relative to control; conditions: U-251, 48 h, read-out: Activity; in short: as §3
[17] = system: LOX IMVI; experiment: Anticancer activity against human LOXIMVI cells assessed as cell growth at 10 uM after 48 hrs by sulforhodamine B assay relative to control; conditions: read-out: Activity; in short: as §2
[18] = system: Malme-3M; experiment: Anticancer activity against human MALME-3M cells assessed as cell growth at 10 uM after 48 hrs by sulforhodamine B assay relative to control; conditions: read-out: Activity; in short: as §2
[19] = system: MDA-MB-435; experiment: Anticancer activity against human MDA-MB-435 cells assessed as cell growth at 10 uM after 48 hrs by sulforhodamine B assay relative to control; conditions: MDA-MB-435, 48 h, read-out: Activity; in short: as §2
[20] = system: SK-MEL-28; experiment: Anticancer activity against human SK-MEL-28 cells assessed as cell growth at 10 uM after 48 hrs by sulforhodamine B assay relative to control; conditions: SK-MEL-28, 48 h, read-out: Activity; in short: as §2
[21] = system: SK-MEL-5; experiment: Anticancer activity against human SK-MEL-5 cells assessed as cell growth at 10 uM after 48 hrs by sulforhodamine B assay relative to control; conditions: SK-MEL-5, 48 h, read-out: Activity; in short: as §2
[22] = system: OVCAR-5; experiment: Anticancer activity against human OVCAR5 cells assessed as cell growth at 10 uM after 48 hrs by sulforhodamine B assay relative to control; conditions: OVCAR-5, 48 h, read-out: Activity; in short: as §2
[23] = system: SK-OV-3; experiment: Anticancer activity against human SKOV3 cells assessed as cell growth at 10 uM after 48 hrs by sulforhodamine B assay relative to control; conditions: SK-OV-3, 48 h, read-out: Activity; in short: as §2
[24] = system: A498; experiment: Anticancer activity against human A498 cells assessed as cell growth at 10 uM after 48 hrs by sulforhodamine B assay relative to control; conditions: A498, 48 h, read-out: Activity; in short: as §2
[25] = system: RXF 393; experiment: Anticancer activity against human RXF393 cells assessed as cell growth at 10 uM after 48 hrs by sulforhodamine B assay relative to control; conditions: RXF 393, 48 h, read-out: Activity; in short: as §2
[26] = system: PC-3; experiment: Anticancer activity against human PC3 cells assessed as cell growth at 10 uM after 48 hrs by sulforhodamine B assay relative to control; conditions: PC-3, 48 h, read-out: Activity; in short: as §2
[27] = system: DU-145; experiment: Anticancer activity against human DU145 cells assessed as cell growth at 10 uM after 48 hrs by sulforhodamine B assay relative to control; conditions: DU-145, 48 h, read-out: Activity; in short: as §2
[28] = system: MCF7; experiment: Anticancer activity against human MCF7 cells assessed as cell growth at 10 uM after 48 hrs by sulforhodamine B assay relative to control; conditions: MCF7, 48 h, read-out: Activity; in short: as §2
[29] = system: MDA-MB-231; experiment: Anticancer activity against human MDA-MB-231 cells assessed as cell growth at 10 uM after 48 hrs by sulforhodamine B assay relative to control; conditions: MDA-MB-231, 48 h, read-out: Activity; in short: as §2

SMILES | GI50 [1] [µM] | TGI [1] [µM] | CC50 [1] [µM] | GI50 [2] [µM] | TGI [2] [µM] | CC50 [2] [µM] | GI50 [3] [µM] | LC50 (concentration giving net 50% loss of initial cells) [3] [µM] | TGI [3] [µM] | growth at 10 µM [4] [%] | growth at 10 µM [5] [%] | growth at 10 µM [6] [%] | growth at 10 µM [7] [%] | growth at 10 µM [8] [%] | growth at 10 µM [9] [%] | growth at 10 µM [10] [%] | growth at 10 µM [11] [%] | growth at 10 µM [12] [%] | growth at 10 µM [13] [%] | growth at 10 µM [14] [%] | further results
C=C1CC[C@@H]2[C@](C)(COC(C)=O)[C@H](OC(C)=O)CC[C@@]2(C)[C@H]1CC(Nc1ccc(S(=O)(=O)Nc2ccc(Cl)nn2)cc1)C1=CCOC1=O (stereo not given in full) | 2.7 | 7.89 | 27.5 | 1.49 | 3.86 | 10 | 1.45 | 5.73 | 2.88 | 6.81 | 0.4 | -5.26 | 87.3 | 47.9 | -10 | 18 | 88.5 | -34.1 | -18.4 | 27 | growth at 10 µM [15]: 25.2%; growth at 10 µM [16]: -41.2%; growth at 10 µM [17]: -84.6%; growth at 10 µM [18]: 55.3%; growth at 10 µM [19]: 8.13%; growth at 10 µM [20]: 6.66%; growth at 10 µM [21]: 35.8%; growth at 10 µM [22]: 44.6%; growth at 10 µM [23]: 86.1%; growth at 10 µM [24]: 89%; growth at 10 µM [25]: -13.4%; growth at 10 µM [26]: 38.4%; growth at 10 µM [27]: 40.2%; growth at 10 µM [28]: 16.8%; growth at 10 µM [29]: 23.8%
C=C1CC[C@@H]2[C@](C)(COC(C)=O)[C@H](OC(C)=O)CC[C@@]2(C)[C@H]1CC(Nc1ccc(S(=O)(=O)Nc2nccc(C)n2)cc1)C1=CCOC1=O (stereo not given in full) | 6.24 | 18.9 | 44.5 | 2.38 | 7.12 | 30.3 | 2.91 | 33.3 | 10.6 | 3.62 | -1.85 | 0.79 | 79.2 | 156 | -12.1 | 9.64 | 68.2 | -32.2 | -42 | 13.2 | growth at 10 µM [15]: 9.66%; growth at 10 µM [16]: 14.6%; growth at 10 µM [17]: -72.9%; growth at 10 µM [18]: -0.7%; growth at 10 µM [19]: 0.23%; growth at 10 µM [20]: -7.05%; growth at 10 µM [21]: 45%; growth at 10 µM [22]: 26.9%; growth at 10 µM [23]: 101%; growth at 10 µM [24]: 96.8%; growth at 10 µM [25]: -38.3%; growth at 10 µM [26]: 41.5%; growth at 10 µM [27]: 38.5%; growth at 10 µM [28]: 0.14%; growth at 10 µM [29]: 13.3%
